HTRA1 inhibitor: HTRA1 serine protease inhibitors, primary screen, biochemical, fluorescence polarization, HTS; Q92743; recombinant HTRA1, FP-rhodamine activity-based probe; inhibition, % at 5.96 µM; actives 0.5% (n = 340,000); in the data active = inhibition above about 36%;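 also: 0% = enzyme with DMSO and 100% = wells lacking enzyme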
Target sequence (Q92743 whole entry, looked up): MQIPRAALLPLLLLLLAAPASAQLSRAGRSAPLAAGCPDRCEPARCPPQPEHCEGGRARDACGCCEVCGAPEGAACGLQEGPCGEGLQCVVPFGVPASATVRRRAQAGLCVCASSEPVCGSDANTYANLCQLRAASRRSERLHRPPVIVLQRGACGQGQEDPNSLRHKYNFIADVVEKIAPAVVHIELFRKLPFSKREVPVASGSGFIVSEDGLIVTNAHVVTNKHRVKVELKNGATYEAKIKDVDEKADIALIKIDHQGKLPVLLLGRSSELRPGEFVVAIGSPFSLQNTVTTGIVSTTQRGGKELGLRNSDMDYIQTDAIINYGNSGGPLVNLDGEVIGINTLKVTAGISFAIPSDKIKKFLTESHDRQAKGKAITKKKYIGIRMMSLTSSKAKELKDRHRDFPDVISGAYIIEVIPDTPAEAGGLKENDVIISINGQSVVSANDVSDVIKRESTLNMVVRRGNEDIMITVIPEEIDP
pPAFAH inh: pPAFAH enzyme inhibitors, primary screen, biochemical, fluorescence polarization, human. recombinant pPAFAH, FP-rhodamine probe fluorescence polarization. inhibition, % at 3.39 µM. actives 1.5% (n = 330,000). AID 463082, 2010;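 active = inhibition above the mean inhibition across the screen plus 3 SD, cut at about 25% in these data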;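 also: inhibitors block binding of the rhodamine activity-based probe so polarization drops; 0% = enzyme with DMSO and 100% = wells lacking pPAFAH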
SIAE primary: human SIAE inhibitors, primary screen, biochemical, fluorescence polarization, FP-Rh probe, 1536-well HTS; Sialate O-acetylesterase (Homo sapiens), Q9HAT2; inhibition, % at 9.66 µM; SIAE FP-Rh probe binding; actives 0.69% (n = 370,000);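 active = inhibition above a cutoff: mean of compounds within the control limits plus 3 SD of those, cut at about 17% in these data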;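 also: 0% = plate median of compound wells and 100% = probe without SIAE protein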
TCR CD3 inh: inhibitors of human TCR-CD3 interaction, primary screen, biochemical, fluorescence, TAMRA-labeled TCR probe | T-cell receptor (TCR) | inhibition, % at 9.4 µM | actives 0.37% (n = 360,000) | AID 651800, 2012; in the data active = inhibition above about 19%;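 also: recombinant mutant TCR 2C K166C tagged with TAMRA read by polarization; 0% = receptor in buffer alone and 100% = receptor with positive control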
mABHD4 FP: ABHD4 inhibitors, primary screen, biochemical, fluorescence polarization, mouse; (Lyso)-N-acylphosphatidylethanolamine lipase (Mus musculus), Q8VD66; purified mABHD4, FP-Rh probe fluorescence polarization; inhibition, % at 8.92 µM; actives 0.54% (n = 370,000); AID 720543, 2013;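 active = inhibition exceeding the mean over every tested compound plus 3 SD, cut at about 30% in these data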;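 also: 0% = plate median of compound wells and 100% = S159A mutant with DMSO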
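Test system: mouse ABHD4 enzyme, wild type. Reagent: FP-Rh fluorescent activity-based probe, added after compound pre-incubation. Timing: pre-incubation 45 min, probe exposure 60 min, at 25 °C. Technique: FP readout, ex 525 nm / em 598 nm. Benchmarks: high control S159A mutant with DMSO, low control median of compound wells.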
SIAE confirm: human SIAE inhibitors, retest, confirmation, biochemical, fluorescence polarization, FP-Rh probe, triplicate. shares compounds with SIAE primary. SIAE FP-Rh activity-based probe. inhibition, % at 9.66 µM. actives 13% (n = 2,300). AID 1117263, 2014;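 active = mean inhibition of the replicates above the hit cutoff set in the primary screen, cut at about 17% in these data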;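 also: 0% = SIAE with DMSO and probe and 100% = probe without SIAE; inhibitors lower polarization as more probe stays unbound to SIAE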
* marks the source's active call; other numbers are inactive results; · = no result shown. Rows were chosen to be rich in hits. Some 2.3% of all compounds tested hit in one or more screens of this group.

SMILES	HTRA1 inhibitor	pPAFAH inh	SIAE primary	TCR CD3 inh	mABHD4 FP	SIAE confirm
COc1cc2c(cc1OC)/C(=C/C(=O)OCc1ccccc1)OC2	·	·	-3.1	-2.4	-11.3	·
CNc1cc(-c2cnn(CC(C)C)c2)ncn1	·	·	2.8	9.2	-3.0	·
COc1cc(CNCCN2CCOCC2)ccc1OCc1cccc(Cl)c1	8.8	-0.2	17.2*	-15.3	2.2	-5.8
O=C(CCN1CCOCC1)N1CCCC(Nc2ccc(F)cc2)C1 (stereo not drawn)	-1.2	1.3	17.7*	6.9	4.3	-1.7
Nc1nnn(CC(=O)N/N=C/c2cn[nH]c2-c2ccccc2)n1	2.5	3.8	21.3*	-3.8	-0.4	0.4
CCOC(=O)CC[C@@]1(C(=O)OCC)C[C@@H](CC(=O)NCc2cccc3ccccc23)C(=O)N2CCCC=C21	·	·	-2.5	·	4.0	·
CCc1cc(/C(Cc2csc(C)n2)=N/O)c(O)cc1O	18.9	8.3	19.2*	-5.0	-1.0	14.2
COc1cc(/C=N/n2c(=S)[nH]nc(C)c2=O)cc([N+](=O)[O-])c1O	·	-3.3	-3.4	-0.1	5.0	·
COc1ccc(CNS(=O)(=O)CCNC(=O)c2ccc3c(c2)OCO3)cc1	-2.6	-2.5	1.5	2.6	1.2	·
COc1ccc(/C=C/C(=O)c2ccc([N+](=O)[O-])o2)cc1OC	·	8.0	1.5	-0.9	-1.4	·
COc1cc(C(=O)Nc2ccc(N3CCN(C(=O)c4ccc(C)cc4)CC3)cc2)cc(OC)c1OC	2.4	-0.1	20.7*	1.1	1.1	6.5
Cc1ccc(S(=O)(=O)N2CCCC2CNC(=O)c2ccccc2)cc1 (stereo not drawn)	-3.7	4.3	21.6*	6.9	5.6	2.7
CCOC(=O)CN1CC23C=CC(O2)C(C(=O)Nc2cc(OC)ccc2OC)C3C1=O (stereo not drawn)	10.5	-6.2	17.5*	-8.6	2.7	-7.1
CC1(C(=O)Nc2ccccc2)CCN1C(=O)CCc1ccc(Cl)cc1Cl (stereo not drawn)	·	·	18.9*	-4.5	-2.8	-0.8
O=C(CCCCC(=O)Sc1ccccc1)Sc1ccccc1	-2.5	·	18.0*	3.1	-5.7	3.7
Cc1nonc1NC(=O)CSc1nc(C2CCCCC2)nc2ccccc12	-9.9	-1.1	1.2	-5.3	-17.6	·
CCCC(=O)OC12CCCN(C1)/C(=C/c1ccc(OC)cc1)C2 (stereo not drawn)	·	·	2.6	·	5.5	·
Cc1cc(C)cc(NC(=O)OC2CCC23CCCCC3)c1 (stereo not drawn)	·	·	-4.0	·	-0.2	·
CN(N=Cc1ccc(N(C)C)cc1)C(=O)c1ccccc1N	·	·	2.4	-3.4	1.8	·
CCn1c(Cc2cccs2)nnc1SCC(=O)c1ccc(Cl)cc1	·	·	3.3	·	-0.9	·
O=C(CCS(=O)(=O)c1cc2c(cc1Br)CCN2C(=O)C1CC1)N1CCN(c2ccccn2)CC1	·	·	-3.5	·	-0.1	·
COc1cccc(CN2CCc3[nH]c(=S)[nH]c(=O)c3C2)c1	-3.6	14.2	22.1*	0.8	7.4	-1.0
CCN(CC)c1ccc(NC(=S)NC(=O)c2cccs2)cc1	6.2	10.4	17.5*	-6.1	11.0	-1.5
COc1ccc(OC)c(/C=C2\S/C(=N/NC(=O)c3ccc4ccccc4c3)NC2=O)c1	7.0	17.6	18.7*	1.0	8.9	9.2
Cc1cc(C)c(S(=O)(=O)NCc2cccnc2)cc1C	6.6	8.7	-0.6	0.0	4.0	·
SMILES	HTRA1 inhibitor	pPAFAH inh	SIAE primary	TCR CD3 inh	mABHD4 FP	SIAE confirm
COC(=O)c1ccc(Oc2nc3c(c(=O)n(C)c(=O)n3C)n2CCC(C)C)cc1	5.0	2.0	28.2*	2.2	-2.9	-3.4
Nc1ccccc1NC1=CC(=O)CC(c2ccco2)C1 (stereo not drawn)	7.9	4.7	19.0*	-2.5	23.2	3.3
Cc1ccc(C(=O)Nc2cccc(C(=O)N3CCOCC3)c2)cc1	-3.5	-4.9	26.3*	9.8	1.4	3.8
CCN1CCN(C(=O)/C(=C/c2ccco2)NC(=O)c2ccccc2)CC1	11.7	4.0	18.4*	10.4	-1.1	0.9
Nc1ccc2nn(-c3ccccc3)nc2c1	6.3	·	19.3*	-3.8	6.1	6.1
CCOc1cc(/C=N/Nc2nc(-c3cccc(S(=O)(=O)N4CCCC4)c3)cs2)ccc1O	17.7	17.9	20.7*	-0.9	0.6	-1.1
CC(C)(C)OC(=O)N1Cc2[nH]c3ccccc3c2C[C@@H]1C(=O)O	-0.1	3.1	25.7*	-5.3	-1.6	2.9
COc1ccc(/C=N/NC(=O)c2ccc(O)cc2)cc1CN1CCCc2ccccc21	-24.7	9.1	25.9*	-4.8	-1.4	-3.7
COc1ccc(C(=O)NCCNc2nc3cc(C)cc(C)c3cc2C#N)nc1	·	·	-1.3	2.6	5.3	·
CCOC(=O)c1c(N)sc2c1CCSC2	10.4	12.9	-2.9	-7.6	16.2	·
O=C(O)c1ccccc1C(=O)c1ccc(N2CCCC2)c([N+](=O)[O-])c1	5.9	-0.1	-7.7	1.8	0.5	·
CC(Sc1ncnc2ccccc12)C(=O)Nc1ccc2c(c1)OCCO2 (stereo not drawn)	0.0	3.5	23.7*	-1.5	-10.6	-1.2
Cc1cccc(N2CCN(C(C(=O)NCc3ccccc3)c3ccc(C(F)(F)F)cc3)CC2)c1C (stereo not drawn)	·	·	9.0	-0.3	0.3	·
Cc1cc2nc(-c3ccc(C#N)cc3)c(Cc3ccsc3)n2c(C)c1Br	·	·	5.7	5.3	1.4	·
Cc1ccc(C(=O)NC2CCCC2)cc1S(=O)(=O)N1CCCCC1	2.6	6.4	1.9	9.3	-4.1	·
O=C(c1ccc(S(=O)(=O)Nc2ccccc2)cc1)N1CCCC1	0.9	17.1	9.3	0.9	1.2	·
COc1cc(CNc2ccc(N3CCOCC3)cc2)cc(Br)c1OC	28.3	9.9	12.4	-4.0	12.7	·
CN(C)C(=S)N=Nc1[nH]c2ccccc2c1O	·	2.0	20.7*	-3.1	3.1	-8.8
COc1ccc(NC(=O)CC2C(=O)N(C)C(=S)N2Cc2ccco2)cc1 (stereo not drawn)	-4.1	-3.8	19.8*	10.2	7.1	4.5
CC(C)NC(=O)c1ccc(N2CCOCC2)nc1	0.7	0.3	19.0*	-4.1	5.8	-3.6
CC1(C(=O)NS(=O)(=O)c2ccccc2Cl)CCN1C(=O)CCc1ccc(Cl)cc1Cl (stereo not drawn)	·	·	2.9	2.1	-3.8	·

Source: PubChem
